According to ChEMBL document CHEMBL2010755, “Synthesis of new sulfonamides as lipoxygenase inhibitors” (Bioorg Med Chem, 2012):

Tests used:
[1] = Inhibition of lipoxygenase using linoleic acid as substrate after 10 mins preincubation
In short: (§1)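 Purified lipoxygenase (600 units per well) in 100 mM sodium phosphate buffer pH 8.0, with test compound. Pre-read at 234 nm, preincubated 10 min at 25 °C, then started with linoleic acid. Absorbance change at 234 nm read after 6 min. Percent inhibition tested at 0.5 mM. IC50 obtained from dilutions of compounds exceeding 50% inhibition. Triplicates, mean ± SEM.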

[2] = Inhibition of lipoxygenase using linoleic acid as substrate at 0.5 mM after 10 mins preincubation; in short: as §1

Compound | IC50 [1] [µM] | inhibition [2] [%]
O=c1cc(-c2ccccc2)oc2cc(O)c(O)c(O)c12 [BAICALEIN] | 22.4 | 
Cc1ccc(S(=O)(=O)N(C/C=C/c2ccccc2)c2ccc(C(=O)OC/C=C/c3ccccc3)cc2)cc1 | > 600 | 26.9
Cc1ccc(S(=O)(=O)Nc2ccc(C(=O)OCC#N)cc2)cc1 | 232 | 97
Cc1ccc(S(=O)(=O)N(C(=O)c2ccccc2)c2ccc(C(=O)O)cc2)cc1 | 91.7 | 99
Cc1ccc(S(=O)(=O)Nc2ccc(C(=O)O)cc2)cc1 | 139 | 99.4
CCCN(c1ccc(C(=O)O)cc1)S(=O)(=O)c1ccc(C)cc1 | > 500 | 40
Cc1ccc(S(=O)(=O)N(C(=O)c2ccc(Cl)cc2)c2ccc(C(=O)O)cc2)cc1 | 176 | 98.1
CCCCN(c1ccc(C(=O)O)cc1)S(=O)(=O)c1ccc(C)cc1 | 61.4 | 99.4
Cc1ccc(S(=O)(=O)N(CCCl)c2ccc(C(=O)O)cc2)cc1 | > 600 | 21.9
Cc1ccc(S(=O)(=O)N(Cc2ccccc2)c2ccc(C(=O)O)cc2)cc1 | 59.1 | 85.1
C=CCN(c1ccc(C(=O)O)cc1)S(=O)(=O)c1ccc(C)cc1 | 219 | 96.2
CC(C)=CCN(c1ccc(C(=O)O)cc1)S(=O)(=O)c1ccc(C)cc1 | 15.8 | 98.7
CCCCCN(c1ccc(C(=O)O)cc1)S(=O)(=O)c1ccc(C)cc1 | 68.6 | 98.6
O=c1c(O)c(-c2ccc(O)c(O)c2)oc2cc(O)cc(O)c12 [QUERCETIN] | 37.1 | 
COC(=O)c1ccc(N(C)S(=O)(=O)c2ccc(C)cc2)cc1 | 189 | 88.5
CCOC(=O)c1ccc(N(CC)S(=O)(=O)c2ccc(C)cc2)cc1 | 231 | 97.6
